In ChEMBL document CHEMBL1165857, “Novel 3-alkanoyl/aroyl/heteroaroyl-2H-chromene-2-thiones: synthesis and evaluation of their antioxidant activities” (Eur J Med Chem, 2010):
In brackets after ≈: the same amount, converted by molar mass.

What was measured:
[1] = Antioxidant activity assessed as inhibition of glutathione-induced curcumin depletion at 10 ug/ml; assay type: functional
In short: (§1)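 Reaction solution: 20 μM curcumin and 15 mM GSH in 60% methanol, with sample at 10 μg/mL. Control had no sample. Solutions were γ-irradiated to generate GS• radicals; doses up to 250 Gy, with PI reported at 100 Gy. Curcumin depletion followed by absorbance at 425 nm against a blank. Protective index (%) derived from depletion with versus without sample.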

[2] = DPPH radical scavenging activity assessed as ascorbic acid equivalent antioxidant capacity; assay type: functional
In short: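 DPPH IC50 determined as above (100 μM DPPH in methanol, 30 min dark, room temperature, 515 nm). AEAC in mg ascorbic acid/g sample calculated as IC50(ascorbate)/IC50(sample) × 1000.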

[3] = system: Radical scavenging activity; test: Antioxidant activity assessed as DPPH radical scavenging activity; assay type: functional
In short: (§2)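 DPPH (100 μM) in absolute methanol, compounds at 0–1000 μg/mL, in triplicate. After 30 min in the dark at room temperature, absorbance read at 515 nm against a blank. Percent decoloration taken relative to a methanol-treated control with DPPH and no sample; IC50 calculated in μg/mL.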

[4] = Protective index against GS radical-induced curcumin depletion at 10 ug/ml irradiated at 100 Gy; in short: as §1
[5] = system: Radical scavenging activity; test: Antioxidant activity assessed as DPPH radical scavenging activity at 250 ug/ml; assay type: functional; in short: as §2

IC50 [3] [µg/mL] | Compound | INH [1] [µM] | Activity [2] [mg/g] | PI [4] [%] | Activity [5] [%]
98.72 (≈ 333 µM) | COc1cccc2cc(C(=O)c3ccccc3)c(=S)oc12 | – | 38.7 | 10.9 | –
233.71 (≈ 753 µM) | COc1cccc2cc(C(=O)c3ccc(C)cc3)c(=S)oc12 | – | 16.4 | 3.65 | –
537.58 (≈ 1790 µM) | O=C(c1ccc(Cl)cc1)c1cc2ccccc2oc1=S | – | – | – | –
95.57 (≈ 289 µM) | COc1cccc2cc(C(=O)c3ccc(Cl)cc3)c(=S)oc12 | – | 40 | 25.2 | –
850.41 (≈ 2240 µM) | O=C(c1ccc(Cl)cc1)c1cc2cc(Br)ccc2oc1=S | – | – | – | –
358.67 (≈ 1530 µM) | COc1cccc2cc(C(C)=O)c(=S)oc12 | – | – | – | –

More lines, now with the values behind:

Compound | IC50 [3] [µg/mL] | INH [1] [µM] | Activity [2] [mg/g] | PI [4] [%] | Activity [5] [%]
CC(=O)c1cc2ccccc2oc1=S | 35.01 (≈ 171 µM) | 3.27 | 111 | 45.8 | –
COc1ccc(C(=O)c2cc3ccccc3oc2=S)cc1 | 1579.25 (≈ 5330 µM) | – | – | – | 6.41
COc1ccc(C(=O)c2cc3cc(Br)ccc3oc2=S)cc1 | 1112.83 (≈ 2970 µM) | – | – | – | –
COc1cccc2cc(C(=O)c3cccs3)c(=S)oc12 | 31.2 (≈ 103 µM) | 2.41 | 121 | 56.9 | –
COc1ccc(C(=O)c2cc3cccc(OC)c3oc2=S)cc1 | 603.43 (≈ 1850 µM) | – | – | – | –
Cc1ccc(C(=O)c2cc3ccccc3oc2=S)cc1 | 551.57 (≈ 1970 µM) | – | – | – | –
